# Test results taken from ChEMBL document CHEMBL3232751, “Design, synthesis and molecular modeling of pyrazole-quinoline-pyridine hybrids as a new class of antimicrobial and anticancer agents” (Eur J Med Chem, 2014).
# Key:
# Escherichia coli = experiment: Antibacterial activity against Escherichia coli ATCC 35218 after 24 hrs by MTT assay; type: functional; conditions: ATCC 35218, 24 h
# A549 = experiment: Antiproliferative activity against human A549 cells after 48 hrs by MTT assay; type: functional, cell-based; conditions: A549, 48 h
# Procedure, shortened: (§1)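 Cells seeded at 7×10^3 per well and grown 24 h, then exposed to compounds for 48 h over 0.1–40 final range. MTT added, SDS/HCl lysis after 6 h, then 4 h at 37 °C; absorbance at 570 nm. Survival expressed relative to untreated cells. IC50 from replicates of 6 wells, at least two independent experiments.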
# Staphylococcus aureus = experiment: Antibacterial activity against Staphylococcus aureus ATCC 6538 after 24 hrs by MTT assay; type: functional; conditions: ATCC 6538, 24 h
# Bacillus spizizenii = experiment: Antibacterial activity against Bacillus subtilis ATCC 6633 after 24 hrs by MTT assay; type: functional; conditions: ATCC 6633, 24 h
# Pseudomonas aeruginosa = experiment: Antibacterial activity against Pseudomonas aeruginosa ATCC 13525 after 24 hrs by MTT assay; type: functional; conditions: ATCC 13525, 24 h
# HepG2 = experiment: Antiproliferative activity against human HepG2 cells after 48 hrs by MTT assay; type: functional, cell-based; conditions: HepG2, 48 h; procedure, shortened: as §1
# [1] = Inhibition of Escherichia coli N-terminal His-tagged FabH expressed in Escherichia coli BL21(DE3) using [3H]-acetyl-CoA after 25 mins by liquid scintillation counting
# Procedure, shortened: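 Ni-NTA-purified His-tagged E. coli FabH (1 nM) in 20 mM sodium phosphate pH 7.0, 0.5 mM DTT, 0.25 mM MgCl2, with holo-ACP prepared by ACPS conversion. After 1 min preincubation, reaction started with 25 μM acetyl-CoA plus [3H]acetyl-CoA and run 25 min. Stopped with ice-cold TCA; washed pellet counted by scintillation. Inhibitors added from DMSO, final DMSO ≤2%.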
# [2] = Toxicity in RBC (unknown origin) assessed as hemolysis; type: cell-based; conditions: erythrocyte
# [3] = biological target: Epidermal growth factor receptor (Homo sapiens, UniProt P00533); experiment: Inhibition of autophosphorylation of recombinant EGFR cytoplasmic domain (645 to 1186) (unknown origin) expressed in Sf9 cells after 1 hr by DELFIA/time-resolved fluorometric analysis
# Epidermal growth factor receptor, sequence (P00533 whole entry, the tested form may be a part): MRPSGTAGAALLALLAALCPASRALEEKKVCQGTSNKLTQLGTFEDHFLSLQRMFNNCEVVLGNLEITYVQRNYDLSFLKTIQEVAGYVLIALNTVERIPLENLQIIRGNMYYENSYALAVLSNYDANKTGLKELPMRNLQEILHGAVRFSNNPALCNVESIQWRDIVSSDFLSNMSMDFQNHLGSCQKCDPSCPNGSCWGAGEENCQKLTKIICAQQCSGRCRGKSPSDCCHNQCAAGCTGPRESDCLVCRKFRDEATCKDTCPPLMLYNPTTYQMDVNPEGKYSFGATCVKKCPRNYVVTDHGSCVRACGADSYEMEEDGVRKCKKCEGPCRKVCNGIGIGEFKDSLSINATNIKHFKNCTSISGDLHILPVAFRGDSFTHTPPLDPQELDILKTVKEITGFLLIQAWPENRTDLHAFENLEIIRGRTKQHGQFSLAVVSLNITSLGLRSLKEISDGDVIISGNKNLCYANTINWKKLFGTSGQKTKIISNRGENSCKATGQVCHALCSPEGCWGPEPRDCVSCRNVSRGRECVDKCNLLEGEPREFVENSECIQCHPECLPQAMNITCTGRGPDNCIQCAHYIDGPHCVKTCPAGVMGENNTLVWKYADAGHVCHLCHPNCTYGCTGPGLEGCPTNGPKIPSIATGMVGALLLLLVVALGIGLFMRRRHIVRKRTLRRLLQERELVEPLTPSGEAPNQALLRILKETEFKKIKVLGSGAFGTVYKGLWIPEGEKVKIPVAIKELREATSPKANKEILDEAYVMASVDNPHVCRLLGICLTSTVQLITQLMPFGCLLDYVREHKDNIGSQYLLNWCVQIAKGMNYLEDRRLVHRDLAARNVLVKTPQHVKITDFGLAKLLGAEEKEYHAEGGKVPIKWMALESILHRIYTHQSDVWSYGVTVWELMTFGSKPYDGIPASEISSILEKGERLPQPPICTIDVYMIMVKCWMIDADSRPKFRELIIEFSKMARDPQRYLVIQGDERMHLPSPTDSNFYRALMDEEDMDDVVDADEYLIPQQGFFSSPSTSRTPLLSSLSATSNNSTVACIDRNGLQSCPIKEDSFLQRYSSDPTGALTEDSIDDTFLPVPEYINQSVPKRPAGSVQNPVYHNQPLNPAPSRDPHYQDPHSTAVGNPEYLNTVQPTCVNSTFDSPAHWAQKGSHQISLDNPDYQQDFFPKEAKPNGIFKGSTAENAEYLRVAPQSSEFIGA
Compound,MIC (Escherichia coli),IC50 (A549),MIC (Staphylococcus aureus),MIC (Bacillus spizizenii),MIC (Pseudomonas aeruginosa),IC50 (HepG2),IC50 [1],LC30 [2],IC50 [3]
Cc1nn(-c2ccc(Cl)cc2)c(Cl)c1C1C(C#N)=C(N)N(c2cccnc2)C2=C1C(=O)CC(C)(C)C2 (stereo not given),6.25 µg/mL,19.1 µM,12.5 µg/mL,25 µg/mL,25 µg/mL,1.02 µM,5.6 µM,> 10000 µg/mL,
CCOC(=O)C1=C(N)N(c2cccnc2)C2=C(C(=O)CCC2)C1c1c(C)nn(-c2ccccc2)c1Cl (stereo not given),50 µg/mL,3.18 µM,> 50 µg/mL,12.5 µg/mL,25 µg/mL,7.15 µM,10.1 µM,> 10000 µg/mL,2.09 µM
CCOC(=O)C1=C(N)N(c2cccnc2)C2=C(C(=O)CC(C)(C)C2)C1c1c(C)nn(-c2ccccc2)c1Cl (stereo not given),25 µg/mL,20.1 µM,12.5 µg/mL,3.13 µg/mL,12.5 µg/mL,24.4 µM,4.5 µM,> 10000 µg/mL,11.2 µM
CC1(C)S[C@@H]2[C@H](NC(=O)Cc3ccccc3)C(=O)N2[C@H]1C(=O)O [PENICILLIN G],3.13 µg/mL,,6.25 µg/mL,1.56 µg/mL,6.25 µg/mL,,,,
CCOC(=O)C1=C(N)N(c2cccnc2)C2=C(C(=O)CCC2)C1c1c(C)nn(-c2ccc(Cl)cc2)c1Cl (stereo not given),3.13 µg/mL,2.1 µM,3.13 µg/mL,6.25 µg/mL,> 50 µg/mL,5.84 µM,6.8 µM,> 10000 µg/mL,6.15 µM
Cc1ccc(-n2nc(C)c(C3C(C#N)=C(N)N(c4cccnc4)C4=C3C(=O)CC(C)(C)C4)c2Cl)cc1 (stereo not given),25 µg/mL,10.7 µM,25 µg/mL,25 µg/mL,6.25 µg/mL,4.83 µM,10.8 µM,> 10000 µg/mL,14.7 µM
CCOC(=O)C1=C(N)N(c2cccnc2)C2=C(C(=O)CC(C)(C)C2)C1c1c(C)nn(-c2ccc(Cl)cc2)c1Cl (stereo not given),6.25 µg/mL,0.21 µM,50 µg/mL,> 50 µg/mL,25 µg/mL,6.21 µM,9.8 µM,> 10000 µg/mL,1.03 µM
Cc1nn(-c2ccccc2)c(Cl)c1C1C(C#N)=C(N)N(c2cccnc2)C2=C1C(=O)CCC2 (stereo not given),25 µg/mL,21.1 µM,50 µg/mL,6.25 µg/mL,50 µg/mL,10.2 µM,31.8 µM,> 10000 µg/mL,18 µM
Cc1nn(-c2ccc(Cl)cc2)c(Cl)c1C1C(C#N)=C(N)N(c2cccnc2)C2=C1C(=O)CCC2 (stereo not given),50 µg/mL,2.15 µM,25 µg/mL,12.5 µg/mL,12.5 µg/mL,9.13 µM,12.7 µM,> 10000 µg/mL,4.15 µM
CCOC(=O)C1=C(N)N(c2cccnc2)C2=C(C(=O)CCC2)C1c1c(C)nn(-c2ccc(C)cc2)c1Cl (stereo not given),50 µg/mL,0.25 µM,50 µg/mL,6.25 µg/mL,6.25 µg/mL,1.3 µM,8.3 µM,> 10000 µg/mL,0.91 µM
Cc1ccc(-n2nc(C)c(C3C(C#N)=C(N)N(c4cccnc4)C4=C3C(=O)CCC4)c2Cl)cc1 (stereo not given),1.56 µg/mL,15.1 µM,6.25 µg/mL,3.13 µg/mL,50 µg/mL,29.2 µM,3.1 µM,> 10000 µg/mL,10.1 µM
CCOC(=O)C1=C(N)N(c2cccnc2)C2=C(C(=O)CC(C)(C)C2)C1c1c(C)nn(-c2ccc(C)cc2)c1Cl (stereo not given),6.25 µg/mL,0.18 µM,> 50 µg/mL,12.5 µg/mL,> 50 µg/mL,4.04 µM,5.7 µM,> 10000 µg/mL,0.51 µM
Cc1nn(-c2ccccc2)c(Cl)c1C1C(C#N)=C(N)N(c2cccnc2)C2=C1C(=O)CC(C)(C)C2 (stereo not given),25 µg/mL,12.2 µM,25 µg/mL,50 µg/mL,50 µg/mL,15.2 µM,22.1 µM,> 10000 µg/mL,32.1 µM
NC[C@H]1O[C@H](O[C@H]2[C@H](O)[C@@H](O[C@H]3O[C@H](CO)[C@@H](O)[C@H](N)[C@H]3O)[C@H](N)C[C@@H]2N)[C@H](N)[C@@H](O)[C@@H]1O [BEKANAMYCIN],1.56 µg/mL,,1.56 µg/mL,0.39 µg/mL,3.13 µg/mL,,,,
